Measurements: ChEMBL document CHEMBL1127550 (J Med Chem, 1994)
pIC50: −log10 of the molar value.

Assays:
Cannabinoid receptor [1] = biological target: T1, Cannabinoid receptor (Rattus norvegicus, UniProt Q9QZN9+P20272); test: Binding affinity for the cannabinoid receptor in the absence of phenylmethanesulfonyl fluoride (PMSF) was determined in rat fore brain membranes; type: cell membranes, Membrane
Cannabinoid receptor [2] = biological target: T1, Cannabinoid receptor; test: Binding affinity for the cannabinoid receptor in the presence of phenylmethanesulfonyl fluoride (PMSF) was determined in rat fore brain membranes; type: cell membranes, Membrane
Mus musculus [3] = species on record: Mus musculus; test: Tested for potency towards inhibition of the twitch response in mouse vas deferens; type: functional
How it was run: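 Vasa deferentia from albino MF1 mice were mounted at 0.5 g initial tension in Mg2+-free Krebs at 37 °C, gassed 95% O2/5% CO2, and stimulated electrically (0.5 ms pulses). Increasing doses were added after washout; twitch amplitude at 14-15 min post-addition was compared with the pre-drug final minute. IC50 came from nonlinear-regression sigmoid log concentration-response curves, n = 6-8 tissues.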

Mus musculus [4] = test: Mean difference between rectal temperature measured at time zero and rectal temperature measured at 10 min at 6.25 (mg/kg) intravenous dose in 6 mice; type: ADME, organism-based; conditions: in vivo
How it was run: (§1)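 Male MF1 mice (23-29 g), drug dispersed with two parts Tween 80 by weight in 0.9% saline, injected iv at time zero; Tween 80 vehicle control. Rectal thermistor probe inserted 3 cm, read shortly before time zero and at 10 min; change = difference. Mice unrestrained in separate cages, ambient 20-22 °C. Means ± SE, Dunnett's test versus vehicle.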

Mus musculus [5] = test: Mean percentage time spend immobile on ring between 5 and 10 min at 6.25 (mg/kg) intravenous dose in 6 mice; type: ADME, organism-based; conditions: in vivo
How it was run: (§2)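 In male MF1 mice (23-29 g) dosed iv at time zero with a Tween 80/saline dispersion, each animal was placed at 5 min on a 5.5-cm horizontal ring on a 16-cm stalk. The percentage of the 5-min session spent immobile was scored. Ambient 20-22 °C, means ± SE, Dunnett's test versus vehicle.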

Mus musculus [6] = test: Mean percentage time spend immobile on ring between 5 and 10 min at 10 (mg/kg) intravenous dose in 6 mice; type: ADME, organism-based; conditions: in vivo; how it was run: as §2
Mus musculus [7] = test: Mean difference between rectal temperature measured at time zero and rectal temperature measured at 10 min at 10 (mg/kg) intravenous dose in 6 mice; type: ADME, organism-based; conditions: in vivo; how it was run: as §1
Mus musculus [8] = test: Mean number of squares entered(counts) over a 5 min period after placement in the center of a walled arena marked out in 16 squares of equal size at 10 (mg/kg) intravenous dose in 6 mice; type: ADME, organism-based; conditions: in vivo
How it was run: (§3)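 Male MF1 mice (23-29 g) given drug iv at time zero (Tween 80/saline dispersion; vehicle control). Each mouse was placed immediately in the centre of a 30 × 30 cm walled arena divided into 16 equal squares. Squares entered from 0 to 5 min were counted. Ambient 20-22 °C, means ± SE, Dunnett's test against vehicle.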

Mus musculus [9] = test: Mean number of squares entered(counts) over a 5 min period after placement in the center of a walled arena marked out in 16 squares of equal size at 6.25 (mg/kg) intravenous dose in 6 mice; type: ADME, organism-based; conditions: in vivo; how it was run: as §3
Mus musculus [10] = test: Mean percentage time spend immobile on ring between 5 and 10 min at 1.5625 (mg/kg) intravenous dose in 6 mice; type: ADME, organism-based; conditions: in vivo; how it was run: as §2
Mus musculus [11] = test: Mean percentage time spend immobile on ring between 5 and 10 min at 3.125 (mg/kg) intravenous dose in 6 mice; type: ADME, organism-based; conditions: in vivo; how it was run: as §2
Mus musculus [12] = test: Mean difference between rectal temperature measured at time zero and rectal temperature measured at 10 min at 3.125 (mg/kg) intravenous dose in 6 mice; type: ADME, organism-based; conditions: in vivo; how it was run: as §1
Mus musculus [13] = test: Mean number of squares entered(counts) over a 5 min period after placement in the center of a walled arena marked out in 16 squares of equal size at 3.125 (mg/kg) intravenous dose in 6 mice; type: ADME, organism-based; conditions: in vivo; how it was run: as §3
Mus musculus [14] = test: Mean number of squares entered(counts) over a 5 min period after placement in the center of a walled arena marked out in 16 squares of equal size at 1.5625 (mg/kg) intravenous dose in 6 mice; type: ADME, organism-based; conditions: in vivo; how it was run: as §3
Mus musculus [15] = test: Mean difference between rectal temperature measured at time zero and rectal temperature measured at 10 min at 1.5625 (mg/kg) intravenous dose in 6 mice; type: ADME, organism-based; conditions: in vivo; how it was run: as §1

**Q.** What does the source list for `CCCCC/C=C\C/C=C\C/C=C\C/C=C\CCCC(=O)NC[C@H](C)O`?
**A.** Ki (Cannabinoid receptor [1]): 158 nM; Ki (Cannabinoid receptor [2]): 26 nM; pIC50 (Mus musculus [3]): 7.33

**Q.** Which results are given for `CCCCC/C=C\C/C=C\C/C=C\C/C=C\CCCC(=O)NC[C@@H](C)O`?
**A.** Ki (Cannabinoid receptor [1]): > 2950 nM; Ki (Cannabinoid receptor [2]): 119 nM; pIC50 (Mus musculus [3]): 7.00

**Q.** `CCCCC/C=C\C/C=C\C/C=C\C/C=C\CCCC(=O)N[C@@H](C)CO` was tested. Which pIC50 (Mus musculus [3]) did it give?
**A.** 6.64

**Q.** What does the source list for `CCCCC/C=C\C/C=C\C/C=C\C/C=C\CCCC(=O)NCCO` [ANANDAMIDE]?
**A.** Body temperature (Mus musculus [4]): -3.18 °C; Ring immobility (Mus musculus [5]): 93.9%; Ring immobility (Mus musculus [6]): 64.2%; Body temperature (Mus musculus [7]): -1.43 °C; Hypokinesia (Mus musculus [8]): 14.7 Counts; Hypokinesia (Mus musculus [9]): 10.2 Counts; pIC50 (Mus musculus [3]): 7.28

**Q.** For `CCCCC/C=C\C/C=C\C/C=C\C/C=C\CCCC(=O)N[C@H](C)CO` [METHANANDAMIDE], which Ring immobility (Mus musculus [10]) is on record?
**A.** 40.2%

**Q.** What about the Ring immobility (Mus musculus [11]) of the same compound?
**A.** 87.4%

**Q.** And the Body temperature (Mus musculus [12])?
**A.** 1.5 °C

**Q.** What about the Hypokinesia (Mus musculus [13]) of the same compound?
**A.** 26.5 Counts

**Q.** What about the Hypokinesia (Mus musculus [14]) of the same compound?
**A.** 76.8 Counts

**Q.** What about the pIC50 (Mus musculus [3]) of the same compound?
**A.** 7.92

**Q.** And the Body temperature (Mus musculus [15])?
**A.** 0.27 °C
